Tests used:
Type in all cases: functional
Rattus norvegicus [1] = test: Effect upon subcutaneous administration on the heart rate in rat was determined
Method in brief: (§1)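 Cholesterol-fed male Sprague-Dawley rats (1.5% cholesterol, 0.5% cholic acid, 2 weeks) dosed s.c. once daily for 7 days, vehicle 10% m-pyrol/5% ethanol/5% cremaphor/80% water, n = 6/dose, 1.54–9240 nmol/kg/day. Heart rate recorded by lead II ECG under 30 mg/kg pentobarbital. ED15 = dose raising heart rate 15% over vehicle; ratio taken against cholesterol ED50 (50% suppression from vehicle).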

Rattus norvegicus [2] = test: Effect upon subcutaneous administration on TSH suppression in rat was determined
Method in brief: (§2)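 Male Sprague-Dawley rats on chow with 1.5% cholesterol and 0.5% cholic acid for 2 weeks, then s.c. once daily for 7 days (vehicle 10% m-pyrol, 5% ethanol, 5% cremaphor, 80% water; n = 6/dose), doses 1.54–9240 nmol/kg/day. Plasma TSH measured by rat RIA and cholesterol by clinical analyzer in aortic blood after pentobarbital. ED50 = dose giving 50% suppression from vehicle, in nmol/kg/day.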

Rattus norvegicus [3] = test: Effect upon subcutaneous administration on cholesterol in rat was determined; method in brief: as §2
Rattus norvegicus [4] = organism: Rattus norvegicus; test: Ratio of ED15HR to that of ED50chol was determined; method in brief: as §1
Rattus norvegicus [5] = organism: Rattus norvegicus; test: Ratio of ED50TSH to that of ED50chol was determined; method in brief: as §2

| SMILES | ED15 (Rattus norvegicus [1]) [nM/day/kg] | ED50 (Rattus norvegicus [2]) [nM/day/kg] | ED50 (Rattus norvegicus [3]) [nM/day/kg] | HR/chol (Rattus norvegicus [4]) | TSH/chol (Rattus norvegicus [5]) |
| --- | --- | --- | --- | --- | --- |
| N[C@H](Cc1cc(I)c(Oc2ccc(O)c(I)c2)c(I)c1)C(=O)O [DETROTHYRONINE] | 14 | 7 | 20 | 0.7 | 0.3 |
| CC(C)c1cc(Oc2c(Br)cc(CC(=O)O)cc2Br)ccc1O | 926 | <46.2 | 95.4 | 9.7 | <0.5 |
| CC(C)c1cc(Oc2c(Cl)cc(CC(=O)O)cc2Cl)ccc1O | 1077 | 38 | 82 | 13.1 | 0.4 |

— ChEMBL document CHEMBL1136772, “Thyroid receptor ligands. 1. Agonist ligands selective for the thyroid receptor beta1” (J Med Chem, 2003)
